Data on twelve compounds can be found in ChEMBL document CHEMBL4425098, “Thiolactomycin-Based Inhibitors of Bacterial β-Ketoacyl-ACP Synthases with in Vivo Activity” (J Med Chem, 2016).

pKd: −log10 of the molar value. Values after ≈ are worked out from the molar mass of the structure shown. Active and inactive are the calls of the source. The rule behind the calls is not given here. A value given as a limit tells only on which side of the number the result lay.

In assay [1] the test system is Mycobacterium tuberculosis. Description: Antibacterial activity against Mycobacterium tuberculosis H37Rv after 6 days by Alamar blue dye-based colorimetric assay. It counts as functional. Particulars: 144 h. A digest of the protocol: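 M. tuberculosis H37Rv grown to early-mid log phase in Middlebrook 7H9 with 10% OADC and 0.05% Tween 80, added to 1:2 serial compound dilutions, and grown for 6 days at 37°C. Alamar blue then added for a further 24 h. MIC taken as the concentration preventing visible growth and Alamar blue reduction in all replicates.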
(In general: Alamar Blue is a resazurin reagent that responds to reducing activity.)

Assay [2] concerns Francisella tularensis. Description: Antibacterial activity against Francisella tularensis LVS after 18 to 24 hrs by Alamar blue dye-based colorimetric assay. The class given is functional.
The subject of assay [3] is Staphylococcus aureus. The assay can be described thus: Antibacterial activity against methicillin-sensitive Staphylococcus aureus RN4220 after 18 to 24 hrs by Alamar blue dye-based colorimetric assay. The class given is functional. A digest of the protocol:
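Two-fold serial dilutions from 512 down to 0.25 μg/mL in CAMHB (microbroth dilution); incubated 37 °C for 18–24 h, then Alamar Blue added for a further 4 h. Absorbance read at 570 and 600 nm; percent growth reduction plotted against concentration, MIC90 from non-linear regression; growth and MICs confirmed by optical density.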

The subject of assay [4] is Staphylococcus aureus. The assay can be described thus: Antibacterial activity against methicillin-resistant Staphylococcus aureus BAA 1762 after 18 to 24 hrs by Alamar blue dye-based colorimetric assay. It counts as functional.
Assay [5] relates to Yersinia pestis. Description: Antibacterial activity against Yersinia pestis A1122 after 18 to 24 hrs by Alamar blue dye-based colorimetric assay. It counts as functional.
In assay [6] the test system is Mycobacterium tuberculosis. The assay can be described thus: Binding affinity to Mycobacterium tuberculosis wild type FabB expressed in Mycobacterium smegmatis MC2 155 by WaterLOGSY-based competition assay.
For assay [7], the system named is Burkholderia pseudomallei. Description: Antibacterial activity against Burkholderia pseudomallei after 18 to 24 hrs by Alamar blue dye-based colorimetric assay. The class given is functional.
Assay [8] has as its target T1, 3-oxoacyl-[acyl-carrier-protein] synthase 2 (Staphylococcus aureus, UniProt Q5TKS0).
T1 sequence (Q5TKS0 whole entry): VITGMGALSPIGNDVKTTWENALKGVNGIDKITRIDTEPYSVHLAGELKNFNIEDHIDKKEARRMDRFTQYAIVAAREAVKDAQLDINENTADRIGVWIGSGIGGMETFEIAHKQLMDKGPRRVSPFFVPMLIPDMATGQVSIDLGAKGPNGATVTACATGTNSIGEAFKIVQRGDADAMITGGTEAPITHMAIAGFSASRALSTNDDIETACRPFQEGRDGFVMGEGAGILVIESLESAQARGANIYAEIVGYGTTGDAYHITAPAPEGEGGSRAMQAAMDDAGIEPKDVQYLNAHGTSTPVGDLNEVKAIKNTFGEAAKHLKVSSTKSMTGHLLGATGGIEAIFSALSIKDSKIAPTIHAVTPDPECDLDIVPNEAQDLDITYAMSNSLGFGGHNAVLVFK
The assay can be described thus: Binding affinity to Staphylococcus aureus wild type FabF expressed in Escherichia coli BL21 (DE3) PlysS cells by intrinsic tryptophan fluorescence quenching-based fluorimetric method.

Turning to `C=C/C(C)=C/[C@@]1(C)SC(=O)C(CCCN=[N+]=[N-])=C1O`, the MIC90 – broadly, the lowest concentration that inhibits either 90% of growth or 90% of the strains tested, depending on the study – in assay [1] was 100 µg/mL (≈ 358 µM); in assay [2] it was 23.6 µg/mL (≈ 84.5 µM); in assay [3], more than 64 µg/mL; in assay [4], more than 100 µg/mL; in assay [5] it was more than 250 µg/mL.

As to `C=C/C(C)=C/[C@@]1(C)SC(=O)C(CCCCn2cc(CNC(=O)[C@H](O)C(C)(C)CO)nn2)=C1O`, the MIC90 in assay [1] was more than 100 µg/mL; in assay [2], 250 µg/mL (≈ 522 µM); in assay [3] it was more than 64 µg/mL; in assay [4] it was more than 100 µg/mL; in assay [5], more than 250 µg/mL.

Regarding `C=C/C(C)=C/[C@@]1(C)SC(=O)C=C1OCC(=O)NCCn1cc(CNC(=O)c2ccc(NS(=O)(=O)c3ccc(F)cc3)cc2)nn1`, the MIC90 is more than 100 µg/mL in assay [1], more than 256 µg/mL in assay [2], more than 64 µg/mL in assay [3] and more than 64 µg/mL in assay [4]. Besides, the outcome in assay [6] was inactive.

In the case of `C=C/C(C)=C/[C@@]1(C)SC(=O)C(CCCCc2ccc(F)cc2)=C1O`, the MIC90 is more than 100 µg/mL in assay [1]; 3.1 µg/mL (≈ 8.95 µM) in assay [2]; more than 64 µg/mL in assay [3]; 75 µg/mL (≈ 216 µM) in assay [4]; more than 250 µg/mL in assay [5]. In assay [7], the result was inactive.

Take `C=C/C(C)=C/[C@@]1(C)SC(=O)C=C1O`: the MIC90 in assay [1] was more than 100 µg/mL; in assay [2], 124 µg/mL (≈ 632 µM); in assay [3], 150 µg/mL (≈ 764 µM); in assay [4], 100 µg/mL (≈ 509 µM); in assay [5], 250 µg/mL (≈ 1270 µM). Further, the result in assay [6] and in assay [7] was inactive.

As for `C=C/C(C)=C/[C@@]1(C)SC(=O)C(C(=O)c2ccccc2C(=O)O)=C1O`, the MIC90 in assay [1] was 50 µg/mL (≈ 145 µM); in assay [2], 15.9 µg/mL (≈ 46.2 µM); in assay [3], 32 µg/mL (≈ 92.9 µM); in assay [4], 32 µg/mL (≈ 92.9 µM); in assay [5], more than 250 µg/mL. In addition, the outcome in assay [7] was inactive.

Regarding `C=C/C(C)=C/[C@@]1(C)SC(=O)C(CCCCc2ccc(-c3ccccc3)cc2)=C1O`, the MIC90 was 12.5 µg/mL (≈ 30.9 µM) in assay [1]; 1.9 µg/mL (≈ 4.7 µM) in assay [2]; 16 µg/mL (≈ 39.5 µM) in assay [3]; 25 µg/mL (≈ 61.8 µM) in assay [4]; more than 250 µg/mL in assay [5]. Also, the pKd (commonly the negative decadic logarithm of the Kd, by convention in mol/L) in assay [8] was 3.88.

On to `C=C/C(C)=C/[C@@]1(C)SC(=O)C=C1OCC(=O)NCCN=[N+]=[N-]`, for which the MIC90 in assay [1] is more than 100 µg/mL; in assay [2] it was 39 µg/mL (≈ 121 µM); in assay [3], more than 64 µg/mL; in assay [4] it was more than 64 µg/mL. The outcome in assay [6] was inactive.

In the case of `C=C/C(C)=C/[C@@]1(C)SC(=O)C=C1OCC(=O)NCCn1cc(CNC(=O)[C@H](O)C(C)(C)CO)nn1`, the MIC90 in assay [1] is 100 µg/mL (≈ 197 µM); in assay [2], 159 µg/mL (≈ 313 µM); in assay [3], more than 64 µg/mL; in assay [4] it was more than 64 µg/mL. Also, in assay [6], the outcome was inactive.

`C=C/C(C)=C/[C@@]1(C)SC(=O)C(C(=O)OC)=C1O`: the MIC90 in assay [1] was 100 µg/mL (≈ 393 µM); in assay [2], 58.2 µg/mL (≈ 229 µM); in assay [3], more than 64 µg/mL; in assay [4] it was more than 64 µg/mL; in assay [5] it was more than 250 µg/mL. The outcome in assay [7] was inactive.

For `C=C/C(C)=C/[C@@]1(C)SC(=O)C(C(=O)CCC)=C1O`, the MIC90 in assay [1] was 100 µg/mL (≈ 375 µM); in assay [2], 1.8 µg/mL (≈ 6.76 µM); in assay [3] it was 16 µg/mL (≈ 60.1 µM); in assay [4] it was 32 µg/mL (≈ 120 µM); in assay [5] it was more than 250 µg/mL. For the same compound, the result in assay [7] was inactive.

With `C=C/C(C)=C/[C@@]1(C)SC(=O)C(CCc2ccc(C)cc2)=C1O`, the MIC90 in assay [2] is 3.4 µg/mL (≈ 10.8 µM); in assay [3], more than 64 µg/mL; in assay [4] it was more than 100 µg/mL; in assay [5] it was more than 250 µg/mL.
